The values that follow come from ChEMBL document CHEMBL1143700, “Antiangiogenic versus cytotoxic activity in analogues of aeroplysinin-1” (Bioorg Med Chem, 2007).

Values after ≈ are worked out from the molar mass of the structure shown.

The nature of assay [1]: Effect on tube formation of BAEC assessed as sprouting inhibition after 48 hrs. Format: functional, Bos taurus. An outline of the steps:
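BAE cells coated onto Cytodex 3 microcarrier beads over 48 h at 37 °C, 5% CO₂. Beads (250/mL) seeded onto Matrigel in wells containing compound; medium added after 30 min. After 48 h, sprout extent and length scored by microscopy against untreated wells. MIC = lowest concentration with no tube formation; ">" means not reached at the top concentration tested.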

A short description of assay [2]: Cytotoxicity against BAEC after 2 days by MTT assay. Format: cell-based, Bos taurus. An outline of the steps:
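BAE cells (primary bovine aortic endothelium, collagenase-isolated; grown in DMEM/20% FBS), 8·10³ per well, exposed to serial dilutions for 2 days at 37 °C, 5% CO₂. MTT (5 mg/mL in PBS) then added for a further 2 h at 37 °C. Formazan dissolved in DMSO and read spectrophotometrically. IC50 = concentration inhibiting growth by 50%; ">" means not reached at the top concentration tested.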
A general note: Formazan colour is commonly taken as a measure of viable cells.

Assay [3] in a line: Ratio of MIC for BAEC sprouting to IC50 for BAEC. The format is functional, Bos taurus.
Setting [4] is: Bos taurus, 48 h, read-out: MIC.

For `COC(=O)/C(=C/c1cc(Br)c(OC)c(Br)c1OCc1ccccc1)NC(=O)c1ccccc1`, the minimal inhibitory concentration (MIC) in assay [1] (setting [4]) is over 35 µM. In assay [2] (Bos taurus, BAEC, 48 h), this molecule yielded an IC50 of over 17 µM.

Consider `COC(=O)/C=C/c1cc(Br)c(OC)c(Br)c1O`, for which the minimum inhibitory concentration (MIC) in assay [1] (setting [4]) was over 14 µM. The half-maximal inhibitory concentration (IC50) in assay [2] (Bos taurus, BAEC, 48 h) was over 14 µM.

On to `COc1ccc(C=O)c(O)c1`, for which the minimal inhibitory concentration (MIC) in assay [1] (setting [4]) is over 33 µM. Besides, the IC50 in assay [2] (Bos taurus, BAEC, 48 h) is over 33 µM.

Turning to `O=C1C=CC(Br)=C[C@]12CO2`, the minimum inhibitory concentration (MIC) in assay [1] (setting [4]) was 25 µM (≈ 5.03 µg/mL). This molecule registered a half-inhibitory concentration (IC50) in assay [2] (Bos taurus, BAEC, 48 h) of over 25 µM.

For `O=C1C2(Br)C=C(Br)C([C@H]3[C@]2(Br)C=C(Br)C(=O)[C@]32CO2)[C@@]12CO2` (some centres undefined), in assay [1] (setting [4]), the MIC was determined as 2 µM (≈ 1.12 µg/mL). Moreover, the Ratio in assay [3] came to 2. Besides, the IC50 in assay [2] (Bos taurus, BAEC, 48 h) was found to be 4 µM.

`COc1c(Br)cc(/C=C2\N=C(c3ccccc3)OC2=O)c(OCc2cc(N(C)C)ccc2Br)c1Br` [listing 1 of 2 here]: the MIC in assay [1] (setting [4]) is over 28 µM. In assay [2] (baec), this molecule gave an IC50 of 71 µM.

With `COC1=C(Br)C(=O)[C@]2(C=C1Br)CO2`, in assay [1] (setting [4]), the MIC was found to be 3 µM (≈ 0.93 µg/mL). The Ratio in assay [3] came to 54. In addition, in assay [2] (Bos taurus, BAEC, 48 h), half-maximal inhibition (IC50) was put at 161 µM.

In the case of `COc1c(Br)cc(/C=C2\N=C(c3ccccc3)OC2=O)c(OC(=O)c2ccc(N(C)C)cc2)c1Br`, in assay [1] (setting [4]), the MIC was over 17 µM. In assay [2] (Bos taurus, BAEC, 48 h), this molecule showed an IC50 of 83 µM.

Regarding `COc1c(Br)cc(/C=C2\N=C(c3ccccc3)OC2=O)c(OCc2ccccc2)c1Br`, the MIC in assay [1] (setting [4]) is 1 µM (≈ 0.543 µg/mL). Moreover, in assay [3], the Ratio is on record as 921. Moreover, the half-inhibitory concentration (IC50) in assay [2] (Bos taurus, BAEC, 48 h) amounted to 921 µM.

Take `COc1c(Br)cc(C=O)c(OC(C)=O)c1Br`: the MIC in assay [1] (setting [4]) was determined as 33 µM (≈ 11.6 µg/mL). Moreover, in assay [3], the Ratio was 0.7. In assay [2] (Bos taurus, BAEC, 48 h), half-maximal inhibition (IC50) required 23 µM.

As to `COC1=CC(=O)[C@]2(C=C1)CO2`, in assay [1] (setting [4]), the MIC stood at 33 µM (≈ 5.02 µg/mL). For the same molecule, in assay [3], the Ratio was 1. It took 33 µM to reach half-maximal inhibition in assay [2] (Bos taurus, BAEC, 48 h) (IC50).

`COC1=C(Br)C(=O)[C@@]2(CO2)C(OC)=C1Br`: the MIC in assay [1] (setting [4]) came out at 15 µM (≈ 5.1 µg/mL). The half-maximal inhibitory concentration (IC50) in assay [2] (Bos taurus, BAEC, 48 h) was over 15 µM.

Take `COc1c(Br)cc(CO)c(OCc2ccccc2)c1Br`: the minimal inhibitory concentration (MIC) in assay [1] (setting [4]) was over 12 µM. The 50% inhibitory concentration (IC50) in assay [2] (Bos taurus, BAEC, 48 h) is over 12 µM.

Take `COc1c(Br)cc(/C=C2\N=C(c3ccccc3)OC2=O)c(OCc2cc(N(C)C)ccc2Br)c1Br` [listing 2 of 2 here]: the MIC in assay [1] is over 30 µM. The 50% inhibitory concentration (IC50) in assay [2] (baec) was over 15 µM.

`COc1c(Br)cc(C=O)c(OCc2ccccc2)c1Br`: in assay [1] (setting [4]), the MIC is over 12.5 µM. For the same molecule, the half-maximal inhibitory concentration (IC50) in assay [2] (Bos taurus, BAEC, 48 h) was over 12.5 µM.

As to `COC(=O)COc1c(CO)cc(Br)c(OC)c1Br`, the MIC in assay [1] (setting [4]) was over 26 µM. The half-maximal inhibitory concentration (IC50) in assay [2] (Bos taurus, BAEC, 48 h) was over 26 µM.

On to `O=Cc1cc(Br)cc(Br)c1O`, for which the MIC in assay [1] (setting [4]) worked out at 71 µM (≈ 19.9 µg/mL). Also, the Ratio in assay [3] is recorded as 0.5. The IC50 in assay [2] (Bos taurus, BAEC, 48 h) amounted to 36 µM.

Turning to `COc1c(Br)cc2c(c1Br)OCC(O)OC2` (centres undefined), the minimal inhibitory concentration (MIC) in assay [1] (setting [4]) was over 28 µM. In assay [2] (Bos taurus, BAEC, 48 h), this molecule had a concentration for half-maximal inhibition (IC50) of over 28 µM.

For `COC(=O)COc1c(C=O)cc(Br)c(OC)c1Br`, in assay [1] (setting [4]), the MIC amounted to 52 µM (≈ 19.9 µg/mL). The Ratio in assay [3] was 3. In assay [2] (Bos taurus, BAEC, 48 h), this molecule yielded an IC50 of 151 µM.

As to `COc1c(Br)cc(C=O)c(O)c1Br`, the MIC in assay [1] (setting [4]) is over 16 µM. Also, in assay [2] (Bos taurus, BAEC, 48 h), the 50% inhibitory concentration (IC50) was 806 µM.

Regarding `O=C1C(Br)=CC(Br)=C[C@]12CO2`, the MIC in assay [1] (setting [4]) stood at 2 µM (≈ 0.56 µg/mL). The Ratio in assay [3] turned out to be 6. The molecule also had a concentration for half-maximal inhibition (IC50) in assay [2] (Bos taurus, BAEC, 48 h) of 12 µM.

With `COc1c(Br)cc(/C=C2\N=C(c3ccccc3)OC2=O)c(O)c1Br`, the minimum inhibitory concentration (MIC) in assay [1] (setting [4]) was over 22 µM. The same molecule yielded a concentration for half-maximal inhibition (IC50) in assay [2] (Bos taurus, BAEC, 48 h) of over 22 µM.

Turning to `COc1c(Br)cc(C=O)c(OC(=O)c2ccc(N(C)C)cc2)c1Br`, in assay [1] (setting [4]), the MIC was over 44 µM. For the same molecule, the half-inhibitory concentration (IC50) in assay [2] (Bos taurus, BAEC, 48 h) is over 22 µM.

Turning to `COc1c(Br)cc(CO)c(O)c1Br`, the minimal inhibitory concentration (MIC) in assay [1] (setting [4]) is over 16 µM. Further, the IC50 in assay [2] (Bos taurus, BAEC, 48 h) was over 16 µM.

For `COC1=CC(=O)[C@]2(C=C1Br)CO2`, in assay [1] (setting [4]), the minimal inhibitory concentration (MIC) is over 22 µM. In assay [2] (Bos taurus, BAEC, 48 h), this molecule came in with an IC50 of over 22 µM.

Regarding `COc1c(Br)cc(/C=C2\N=C(c3ccccc3)OC2=O)c(OC(=O)c2ccccc2)c1Br`, in assay [1] (setting [4]), the MIC stood at 27 µM (≈ 15 µg/mL). Besides, the half-inhibitory concentration (IC50) in assay [2] (Bos taurus, BAEC, 48 h) was over 18 µM.

In the case of `COC(=O)CCc1cc(Br)c(OC)c(Br)c1O`, the minimal inhibitory concentration (MIC) in assay [1] (setting [4]) is over 27 µM. Moreover, the 50% inhibitory concentration (IC50) in assay [2] (Bos taurus, BAEC, 48 h) was 136 µM.

In the case of `COc1c(Br)cc(C=O)c(OCc2cc(N(C)C)ccc2Br)c1Br`, the minimal inhibitory concentration (MIC) in assay [1] (setting [4]) is over 38 µM. For the same molecule, in assay [2] (Bos taurus, BAEC, 48 h), the IC50 was over 19 µM.

As to `COC1=C(Br)[C@H](O)[C@](O)(CC#N)C=C1Br` (single isomer, unassigned), the MIC in assay [1] (setting [4]) was 2 µM (≈ 0.678 µg/mL). Besides, in assay [3], the Ratio turned out to be 14. The same molecule returned a half-inhibitory concentration (IC50) in assay [2] (Bos taurus, BAEC, 48 h) of 29 µM.

For the molecule `COc1c(Br)cc(CO)c(OCCO)c1Br`, in assay [1] (setting [4]), the MIC was determined as 28 µM (≈ 9.97 µg/mL). In assay [2] (Bos taurus, BAEC, 48 h), this molecule gave an IC50 of over 28 µM.

Consider `COC1=C(Br)C(=O)[C@]2(C=C1)CO2`, for which the MIC in assay [1] (setting [4]) stood at 3 µM (≈ 0.693 µg/mL). Also, the Ratio in assay [3] came out at 4. Besides, the 50% inhibitory concentration (IC50) in assay [2] (Bos taurus, BAEC, 48 h) worked out at 11 µM.

Turning to `OCc1cc(Br)cc(Br)c1O`, the MIC in assay [1] (setting [4]) stood at 71 µM (≈ 20 µg/mL). In addition, in assay [2] (Bos taurus, BAEC, 48 h), the concentration for half-maximal inhibition (IC50) was over 35 µM.

What is called MIC is the lowest concentration that inhibits growth of the organism. One may read the IC50 as the concentration that gives 50% inhibition. A low value points to greater potency.
